Results taken from ChEMBL document CHEMBL2086252, “Syntheses and evaluation of anticonvulsant activity of novel branched alkyl carbamates” (J Med Chem, 2012).
Active and inactive are the calls of the source.

Tests used:
[1] = Neurotoxicity in po dosed Sprague-Dawley albino rat assessed as minimal motor impairment by rotarod test; format: toxicity, organism-based; conditions: in vivo
Method in brief: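 Rats dosed orally; 4 rats per time point after dosing. Neurotoxicity was scored as motor impairment or sedation and reported as number of animals affected over number tested.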

[2] = test system: Mus musculus; test: Anticonvulsant activity in albino CF1 mouse assessed as protection against subcutaneous metrazol-induced seizures at 30 mg/kg, ip after 0.5 hrs; format: functional, organism-based; set-up: dose 30 mg/kg
Method in brief: (§1)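 Mice dosed ip at 30, 100 or 300 mg/kg, then tested 0.5 h and 4 h after administration in the MES or scMet test. Protection was recorded as animals protected over animals tested. Neurotoxicity was recorded as motor impairment or sedation, as animals affected over animals tested.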

[3] = test system: Mus musculus; test: Anticonvulsant activity in albino CF1 mouse assessed as protection against subcutaneous metrazol-induced seizures at 100 mg/kg, ip after 0.5 hrs; format: functional, organism-based; set-up: dose 100 mg/kg; method in brief: as §1
[4] = test system: Mus musculus; test: Anticonvulsant activity in albino CF1 mouse assessed as protection against subcutaneous metrazol-induced seizures at 300 mg/kg, ip after 0.5 hrs; format: functional, organism-based; set-up: dose 300 mg/kg; method in brief: as §1
[5] = test system: Mus musculus; test: Anticonvulsant activity in albino CF1 mouse assessed as protection against subcutaneous metrazol-induced seizures at 30 mg/kg, ip after 4 hrs; format: functional, organism-based; set-up: dose 30 mg/kg; method in brief: as §1
[6] = test system: Mus musculus; test: Anticonvulsant activity in albino CF1 mouse assessed as protection against subcutaneous metrazol-induced seizures at 100 mg/kg, ip after 4 hrs; format: functional, organism-based; set-up: dose 100 mg/kg; method in brief: as §1
[7] = test system: Mus musculus; test: Anticonvulsant activity in albino CF1 mouse assessed as protection against subcutaneous metrazol-induced seizures at 300 mg/kg, ip after 4 hrs; format: functional, organism-based; set-up: dose 300 mg/kg; method in brief: as §1
[8] = test system: Mus musculus; test: Anticonvulsant activity in albino CF1 mouse assessed as protection against maximal electroshock-induced seizures at 30 mg/kg, ip after 0.5 hrs; format: functional, organism-based; set-up: dose 30 mg/kg; method in brief: as §1
[9] = test system: Mus musculus; test: Anticonvulsant activity in albino CF1 mouse assessed as protection against maximal electroshock-induced seizures at 100 mg/kg, ip after 0.5 hrs; format: functional, organism-based; set-up: dose 100 mg/kg; method in brief: as §1
[10] = test system: Mus musculus; test: Anticonvulsant activity in albino CF1 mouse assessed as protection against maximal electroshock-induced seizures at 300 mg/kg, ip after 0.5 hrs; format: functional, organism-based; set-up: dose 300 mg/kg; method in brief: as §1
[11] = test system: Mus musculus; test: Anticonvulsant activity in albino CF1 mouse assessed as protection against maximal electroshock-induced seizures at 30 mg/kg, ip after 4 hrs; format: functional, organism-based; set-up: dose 30 mg/kg; method in brief: as §1
[12] = test system: Mus musculus; test: Anticonvulsant activity in albino CF1 mouse assessed as protection against maximal electroshock-induced seizures at 100 mg/kg, ip after 4 hrs; format: functional, organism-based; set-up: dose 100 mg/kg; method in brief: as §1
[13] = test system: Mus musculus; test: Anticonvulsant activity in albino CF1 mouse assessed as protection against maximal electroshock-induced seizures at 300 mg/kg, ip after 4 hrs; format: functional, organism-based; set-up: dose 300 mg/kg; method in brief: as §1
[14] = test system: Mus musculus; test: Neurotoxicity in albino CF1 mouse assessed as minimal motor impairment at 30 mg/kg, ip after 0.5 hrs by rotarod test; format: toxicity, organism-based; set-up: dose 30 mg/kg, route intraperitoneal; conditions: in vivo; method in brief: as §1
[15] = test system: Mus musculus; test: Neurotoxicity in albino CF1 mouse assessed as minimal motor impairment at 30 mg/kg, ip after 4 hrs by rotarod test; format: toxicity, organism-based; set-up: dose 30 mg/kg, route intraperitoneal; conditions: in vivo; method in brief: as §1
[16] = test system: Mus musculus; test: Neurotoxicity in albino CF1 mouse assessed as minimal motor impairment at 100 mg/kg, ip after 4 hrs by rotarod test; format: toxicity, organism-based; set-up: dose 100 mg/kg, route intraperitoneal; conditions: in vivo; method in brief: as §1
[17] = test system: Mus musculus; test: Neurotoxicity in albino CF1 mouse assessed as minimal motor impairment at 300 mg/kg, ip after 4 hrs by rotarod test; format: toxicity, organism-based; set-up: dose 300 mg/kg, route intraperitoneal; conditions: in vivo; method in brief: as §1
[18] = test system: Rattus norvegicus; test: Anticonvulsant activity in Sprague-Dawley albino rat assessed as protection against maximal electroshock-induced seizures at 30 mg/kg, po after 1 hr; format: functional, organism-based; set-up: dose 30 mg/kg
Method in brief: (§2)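 Rats dosed orally. Anti-MES protection was scored as animals protected over animals tested at each time after dosing. Neurotoxicity was scored as motor impairment or sedation, as animals affected over animals tested.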

[19] = test system: Rattus norvegicus; test: Anticonvulsant activity in Sprague-Dawley albino rat assessed as protection against maximal electroshock-induced seizures at 30 mg/kg, po after 2 hrs; format: functional, organism-based; set-up: dose 30 mg/kg; method in brief: as §2
[20] = test system: Rattus norvegicus; test: Anticonvulsant activity in Sprague-Dawley albino rat assessed as protection against maximal electroshock-induced seizures at 30 mg/kg, po after 4 hrs; format: functional, organism-based; set-up: dose 30 mg/kg; method in brief: as §2
[21] = test system: Rattus norvegicus; test: Neurotoxicity in Sprague-Dawley albino rat assessed as minimal motor impairment at 30 mg/kg, po by rotarod test; format: toxicity, organism-based; set-up: dose 30 mg/kg, route oral; conditions: in vivo; method in brief: as §2
[22] = test system: Rattus norvegicus; test: Anticonvulsant activity in po dosed Sprague-Dawley albino rat assessed as protection against maximal electroshock-induced seizures; format: functional
Method in brief: (§3)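 Quantitative testing: rats dosed orally or ip in MES and scMet tests, and mice dosed ip, including the 6 Hz (32 mA) psychomotor seizure test. ED50 and TD50 were reported in mg/kg with ranges in parentheses. Protective index was calculated as TD50/ED50.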

[23] = test system: Rattus norvegicus; test: Protective index, ratio of TD50 for po dosed Sprague-Dawley albino rat by rotarod test to ED50 for po dosed Sprague-Dawley albino rat by maximal electroshock seizures test; format: functional
Method in brief: (§4)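 Protective index calculated as TD50/ED50, with TD50 and ED50 taken from the same species and dosing route.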

[24] = test system: Rattus norvegicus; test: Anticonvulsant activity in po dosed Sprague-Dawley albino rat assessed as protection against subcutaneous metrazol-induced seizures; format: functional; method in brief: as §3
[25] = test system: Rattus norvegicus; test: Protective index, ratio of TD50 for po dosed Sprague-Dawley albino rat by rotarod test to ED50 for po dosed Sprague-Dawley albino rat by subcutaneous metrazol seizures test; format: functional; method in brief: as §4
[26] = test system: Rattus norvegicus; test: Anticonvulsant activity in Sprague-Dawley albino rat assessed as protection against pilocarpine-induced status epilepticus at 65 mg/kg, ip; format: functional, organism-based; set-up: dose 65 mg/kg
Method in brief: (§5)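 Pilocarpine status epilepticus model in rats. Number and severity of convulsive seizures were observed behaviourally.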

[27] = test system: Rattus norvegicus; test: Neurotoxicity in pilocarpine-induced status epilepticus Sprague-Dawley albino rat model assessed as minimal motor impairment at 100 mg/kg, ip after 0.25 hr by rotarod test; format: toxicity, organism-based; set-up: dose 100 mg/kg, route intraperitoneal; conditions: in vivo
[28] = test system: Rattus norvegicus; test: Neurotoxicity in pilocarpine-induced status epilepticus Sprague-Dawley albino rat model assessed as minimal motor impairment at 300 mg/kg, ip after 0.25 hr by rotarod test; format: toxicity, organism-based; set-up: dose 300 mg/kg, route intraperitoneal; conditions: in vivo
Method in brief: (§6)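 Rat pilocarpine status epilepticus model: test carbamate given at 0 or 30 min after the first observed Racine stage 3 motor seizure, which marks SE onset. Neurotoxicity was scored within the same model.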

[29] = test system: Rattus norvegicus; test: Neurotoxicity in pilocarpine-induced status epilepticus Sprague-Dawley albino rat model assessed as minimal motor impairment at 30 mg/kg, ip after 0.25 hr by rotarod test; format: toxicity, organism-based; set-up: dose 30 mg/kg, route intraperitoneal; conditions: in vivo; method in brief: as §6
[30] = test system: Rattus norvegicus; test: Neurotoxicity in pilocarpine-induced status epilepticus Sprague-Dawley albino rat model assessed as minimal motor impairment at 100 mg/kg, ip after 0.5 hrs by rotarod test; format: toxicity, organism-based; set-up: dose 100 mg/kg, route intraperitoneal; conditions: in vivo
[31] = test system: Rattus norvegicus; test: Neurotoxicity in pilocarpine-induced status epilepticus Sprague-Dawley albino rat model assessed as minimal motor impairment at 300 mg/kg, ip after 0.5 hrs by rotarod test; format: toxicity, organism-based; set-up: dose 300 mg/kg, route intraperitoneal; conditions: in vivo; method in brief: as §6
[32] = test system: Rattus norvegicus; test: Neurotoxicity in pilocarpine-induced status epilepticus Sprague-Dawley albino rat model assessed as minimal motor impairment at 30 mg/kg, ip after 0.5 hrs by rotarod test; format: toxicity, organism-based; set-up: dose 30 mg/kg, route intraperitoneal; conditions: in vivo; method in brief: as §6
[33] = test system: Rattus norvegicus; test: Neurotoxicity in pilocarpine-induced status epilepticus Sprague-Dawley albino rat model assessed as minimal motor impairment at 300 mg/kg, ip after 1 hr by rotarod test; format: toxicity, organism-based; set-up: dose 300 mg/kg, route intraperitoneal; conditions: in vivo; method in brief: as §6
[34] = test system: Rattus norvegicus; test: Neurotoxicity in pilocarpine-induced status epilepticus Sprague-Dawley albino rat model assessed as minimal motor impairment at 30 mg/kg, ip after 1 hr by rotarod test; format: toxicity, organism-based; set-up: dose 30 mg/kg, route intraperitoneal; conditions: in vivo; method in brief: as §6
[35] = test system: Rattus norvegicus; test: Neurotoxicity in pilocarpine-induced status epilepticus Sprague-Dawley albino rat model assessed as minimal motor impairment at 100 mg/kg, ip after 2 hrs by rotarod test; format: toxicity, organism-based; set-up: dose 100 mg/kg, route intraperitoneal; conditions: in vivo
[36] = test system: Rattus norvegicus; test: Neurotoxicity in pilocarpine-induced status epilepticus Sprague-Dawley albino rat model assessed as minimal motor impairment at 300 mg/kg, ip after 2 hrs by rotarod test; format: toxicity, organism-based; set-up: dose 300 mg/kg, route intraperitoneal; conditions: in vivo; method in brief: as §6
[37] = test system: Rattus norvegicus; test: Neurotoxicity in pilocarpine-induced status epilepticus Sprague-Dawley albino rat model assessed as minimal motor impairment at 30 mg/kg, ip after 2 hrs by rotarod test; format: toxicity, organism-based; set-up: dose 30 mg/kg, route intraperitoneal; conditions: in vivo; method in brief: as §6
[38] = test system: Rattus norvegicus; test: Neurotoxicity in pilocarpine-induced status epilepticus Sprague-Dawley albino rat model assessed as minimal motor impairment at 100 mg/kg, ip after 4 hrs by rotarod test; format: toxicity, organism-based; set-up: dose 100 mg/kg, route intraperitoneal; conditions: in vivo
[39] = test system: Rattus norvegicus; test: Neurotoxicity in pilocarpine-induced status epilepticus Sprague-Dawley albino rat model assessed as minimal motor impairment at 300 mg/kg, ip after 4 hrs by rotarod test; format: toxicity, organism-based; set-up: dose 300 mg/kg, route intraperitoneal; conditions: in vivo; method in brief: as §6
[40] = test system: Rattus norvegicus; test: Neurotoxicity in pilocarpine-induced status epilepticus Sprague-Dawley albino rat model assessed as minimal motor impairment at 30 mg/kg, ip after 4 hrs by rotarod test; format: toxicity, organism-based; set-up: dose 30 mg/kg, route intraperitoneal; conditions: in vivo; method in brief: as §6
[41] = test system: Rattus norvegicus; test: Anticonvulsant activity in ip dosed Sprague-Dawley albino rat assessed as protection against pilocarpine-induced status epilepticus after 0.5 hrs; format: functional; method in brief: as §5

CCC(C)C(CC)COC(N)=O (racemic)
68 mg/kg: ED50 [24]
5.5: Ratio TD50/ED50 [23]
active: Activity [3] | Activity [4] | Activity [9] | Activity [10] | Activity [26]
inactive: Activity [2] | Activity [5] | Activity [6] | Activity [7] | Activity [8] | Activity [11] | Activity [12] | Activity [13] | Activity [18] | Activity [19] | Activity [20]
96 mg/kg: ED50 [41]
Non-toxic: Activity [14] | Activity [15] | Activity [16] | Activity [17] | Activity [21] | Activity [29] | Activity [32] | Activity [34] | Activity [36] | Activity [39]
4.3: Ratio TD50/ED50 [25]
174 mg/kg: ED97 [41]
291 mg/kg: TD50 [1]
Toxic: Activity [27] | Activity [28] | Activity [30] | Activity [31] | Activity [33] | Activity [35] | Activity [37] | Activity [38] | Activity [40]
52 mg/kg: ED50 [22]
